According to ChEMBL document CHEMBL1123956, “Nitrosoureido nucleosides as potential inhibitors of nucleotide biosynthesis” (J Med Chem, 1988):
Where “and” joins values, the source holds several entries; their conditions need not be identical. Identical values can stand only once.

Key:
[1] = test system: L1210; assay: percent synthesis of protein in L1210 cells when incubated with the compound for 30 min using [3H]L-Leu as radioligand; assay type: functional, Mus musculus
In short: (§1)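 Protein synthesis in L1210 suspension cultures preincubated with agent for 30 min or 18 h. [4,5-3H]-L-leucine was then added, and incorporation into protein was sampled hourly over 4 h. Values are 4-h incorporation as % of untreated control.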

[2] = test system: L1210; assay: Number of cells present measured with the Coulter counter; assay type: functional, Mus musculus
In short: (§2)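 L1210 suspension cultures with agent for 30 min or 18 h, then a further 4 h with radiolabelled precursor. Cells were counted by Coulter counter and expressed as R, the count relative to the initial cell number (R = 1.0). R < 1.0 means a fall below the starting number; R > 1.0 means proliferation.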

[3] = test system: L1210; assay: percent synthesis of protein in L1210 cells when incubated with the compound for 18 hr uusing [3H]-L-Leu as radioligand; assay type: functional, Mus musculus; in short: as §1
[4] = test system: L1210; assay: percent synthesis of RNA in L1210 cells when incubated with compound for 18 h using […] as radioligand; assay type: functional, Mus musculus
In short: (§3)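 RNA synthesis in L1210 suspension cultures preincubated with agent for 30 min or 18 h. [5-3H]Urd was then added, and incorporation into RNA was sampled hourly over 4 h. Values are 4-h incorporation as % of untreated control.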

[5] = test system: L1210; assay: Number of cells present measured with the Coulter counter(concuM); assay type: functional, Mus musculus; in short: as §2
[6] = test system: L1210; assay: percent synthesis of RNA in L1210 cells when incubated with compound for 18 h using […] as radioligand (conc umol); assay type: functional, Mus musculus; in short: as §3
[7] = test system: L1210; assay: percent synthesis of DNA in L1210 cells when incubated with the compound for 30 min using […] as radioligand; assay type: functional, Mus musculus
In short: (§4)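 DNA synthesis in L1210 suspension cultures preincubated with agent for 30 min or 18 h. [3H]dThd was then added to the medium, and incorporation into DNA was sampled at 1-h intervals over 4 h. Values are for the 4-h labelling period, as % of untreated control.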

[8] = test system: L1210; assay: percent synthesis of DNA in L1210 cells when incubated with the compound for 18 h using […] as radioligand; assay type: functional, Mus musculus; in short: as §4
[9] = test system: L1210; assay: Size distribution of cells; assay type: functional, Mus musculus
In short: (§5)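 L1210 suspension cultures with agent for 30 min or 18 h, then a 4-h labelling period. Size distribution was measured on a Model ZH Coulter Counter. The value is the instrument setting at the peak of cell size; higher settings mean larger cells.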

[10] = test system: L1210; assay: Size distribution of cells (concuM); assay type: functional, Mus musculus; in short: as §5
[11] = test system: Mus musculus; assay: Percent increase in life span of p388 leukemia induced mice was determined at a dose of 25 mg/kg upon ip administration on days 1-5; assay type: functional; settings: route intraperitoneal
In short: (§6)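 Mice implanted with 10⁶ P388 leukemia cells were dosed intraperitoneally once daily on days 1-5 after implant. Activity is expressed as % increase in life span, and 30-day survivors were recorded.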

[12] = (§7) Half life was measured at pH 7; assay type: ADME
In short: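 Stability in pH 7 buffer, followed by HPLC; reported as half-life. The method is taken from an earlier paper.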

[13] = test system: L1210; assay: Inhibition of proliferation of L1210 cells; assay type: functional, cell-based; settings: Mus musculus, read-out: I50
In short: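 L1210 cells in suspension culture with drug for 48 h. I50 was the concentration giving 50% inhibition of proliferation relative to controls.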

[14] = test system: L1210; assay: percent synthesis of RNA in L1210 cells when incubated with compound for 30 min using […] as radioligand; assay type: functional, Mus musculus; in short: as §3
[15] = test system: L1210; assay: percent synthesis of protein in L1210 cells when incubated with the compound for 18 hr using [3H]-L-Leu as radioligand; assay type: functional, Mus musculus; in short: as §1
[16] = test system: HEp-2; assay: Inhibition of colony formation of H.Ep-2 cells; assay type: functional, cell-based; settings: Homo sapiens, read-out: I50
In short: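 H.Ep.-2 cells exposed to drug over a 12-day period. Colony formation was scored against untreated controls, and I50 was taken as the concentration giving 50% inhibition.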

[17] = as §7; assay type: ADME; remark: listed apart in the source
In short: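 Stability in pH 7 buffer, with decomposition followed by HPLC and the half-life taken from it.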

[18] = test system: L1210; assay: percent synthesis of RNA in L1210 cells when incubated with compound for 30 min using [3H]dThd as radioligand at 25 uM conc.; assay type: functional, Mus musculus; settings: in the assay text read “[5-3H]Urd” for “[3H]dThd”; in short: as §3
[19] = test system: L1210; assay: percent synthesis of DNA in L1210 cells when incubated with the compound for 18 h using [3H]dUrd as radioligand at 10 uM conc.; assay type: functional, Mus musculus; settings: in the assay text read “[3H]dThd” for “[3H]dUrd”; in short: as §4
[20] = test system: L1210; assay: Size distribution of cells at 25 uM conc.; assay type: functional, Mus musculus; in short: as §5
[21] = test system: L1210; assay: percent synthesis of protein in L1210 cells when incubated with the compound for 18 hr using [3H]-L-Leu as radioligand at 25 uM conc.; assay type: functional, Mus musculus; in short: as §1
[22] = test system: L1210; assay: percent synthesis of DNA in L1210 cells when incubated with the compound for 30 min using […] as radioligand at 25 uM conc.; assay type: functional, Mus musculus; in short: as §4
[23] = test system: L1210; assay: percent synthesis of RNA in L1210 cells when incubated with compound for 18 hr using […] as radioligand at 25 uM conc.; assay type: functional, Mus musculus; in short: as §3
[24] = test system: L1210; assay: percent synthesis of DNA in L1210 cells when incubated with the compound for 18 hr using […] as radioligand at 25 uM conc.; assay type: functional, Mus musculus; in short: as §4
[25] = test system: L1210; assay: percent synthesis of protein in L1210 cells when incubated with the compound for 30 min using [3H]L-Leu as radioligand at 10 uM conc.; assay type: functional, Mus musculus; in short: as §1
[26] = test system: L1210; assay: percent synthesis of DNA in L1210 cells when incubated with the compound for 30 min using […] as radioligand at 50 uM conc.; assay type: functional, Mus musculus; in short: as §4
[27] = test system: L1210; assay: percent synthesis of RNA in L1210 cells when incubated with compound for 18 hr using […] as radioligand at 50 uM conc.; assay type: functional, Mus musculus; in short: as §3
[28] = test system: L1210; assay: Number of cells present measured with the Coulter counter at 50 uM conc.; assay type: functional, Mus musculus; in short: as §2
[29] = test system: L1210; assay: percent synthesis of protein in L1210 cells when incubated with the compound for 30 min using [3H]L-Leu as radioligand at 50 uM conc.; assay type: functional, Mus musculus; in short: as §1
[30] = test system: L1210; assay: percent synthesis of protein in L1210 cells when incubated with the compound for 18 hr using [3H]-L-Leu as radioligand at 50 uM conc.; assay type: functional, Mus musculus; in short: as §1
[31] = test system: L1210; assay: percent synthesis of RNA in L1210 cells when incubated with compound for 30 min using [3H]dThd as radioligand at 50 uM conc.; assay type: functional, Mus musculus; settings: in the assay text read “[5-3H]Urd” for “[3H]dThd”; in short: as §3
[32] = test system: L1210; assay: percent synthesis of RNA in L1210 cells when incubated with compound for 30 min using […] as radioligand at 10 uM conc.; assay type: functional, Mus musculus; in short: as §3
[33] = test system: L1210; assay: Size distribution of cells at 10 uM conc.; assay type: functional, Mus musculus; in short: as §5
[34] = test system: L1210; assay: Number of cells present measured with the Coulter counter at 25 uM conc.; assay type: functional, Mus musculus; in short: as §2
[35] = test system: L1210; assay: Size distribution of cells at 50 uM conc.; assay type: functional, Mus musculus; in short: as §5
[36] = test system: L1210; assay: percent synthesis of DNA in L1210 cells when incubated with the compound for 18 h using […] as radioligand at 50 uM conc.; assay type: functional, Mus musculus; in short: as §4
[37] = test system: L1210; assay: Number of cells present measured with the Coulter counter at 10 uM conc.; assay type: functional, Mus musculus; in short: as §2
[38] = test system: L1210; assay: percent synthesis of protein in L1210 cells when incubated with the compound for 18 hr using [3H]-L-Leu as radioligand at 10 uM conc.; assay type: functional, Mus musculus; in short: as §1
[39] = test system: L1210; assay: percent synthesis of protein in L1210 cells when incubated with the compound for 30 min using [3H]L-Leu as radioligand at 25 uM conc.; assay type: functional, Mus musculus; in short: as §1
[40] = test system: L1210; assay: percent synthesis of RNA in L1210 cells when incubated with compound for 18 h using […] as radioligand at 10 uM conc.; assay type: functional, Mus musculus; in short: as §3
[41] = test system: L1210; assay: percent synthesis of DNA in L1210 cells when incubated with the compound for 30 min using […] as radioligand at 10 uM conc.; assay type: functional, Mus musculus; in short: as §4
[42] = test system: Mus musculus; assay: Percent increase in life span of p388 leukemia induced mice was determined at a dose of 200 mg/kg upon ip administration on days 1-5; assay type: functional; settings: route intraperitoneal; in short: as §6

## O=NN(CCCl)C(=O)NCC1OC(n2ccc(=O)[nH]c2=O)CC1O (stereo not given)
[1]
  Control: 96% and 92% and 95%
[2]
  Cell no: 1.06 and 1.08 and 1.09 and 0.77 and 0.99
[3]
  Control: 658%
[4]
  Control: 554% and 276%
[5]
  Cell no: 0.54
[6]
  Control: 455%
[7]
  Control: 98% and 103% and 100%
[8]
  Control: 189% and 192% and 152%
[9]
  Cell size: 60 and 82.5 and 75
[10]
  Cell size: 67.5 and 65 and 82.5
[11]
  ILS at 25 mg/kg: 191%
[12]
  half-life: 240 min
[13]
  IC50: 12 µM
[14]
  Control: 87% and 79% and 80%
[15]
  Control: 474% and 254%
[16]
  IC50: 14 µM

## O=NN(CCCl)C(=O)N[C@H]1C(O)O[C@H](CO)[C@@H](O)[C@@H]1O (stereo not given in full) [CHLOROZOTOCIN]
[17]
  T1/2: 52.5 min

## Cc1cn(C2CC(O)C(CNC(=O)N(CCCl)N=O)O2)c(=O)[nH]c1=O (stereo not given)
[18]
  Control: 88%
[19]
  Control: 145%
[20]
  Cell size: 57.5 and 80
[21]
  Control: 455%
[22]
  Control: 98%
[23]
  Control: 374%
[24]
  Control: 171%
[25]
  Control: 83%
[26]
  Control: 85%
[27]
  Control: 539%
[28]
  Cell no: 1.06 and 0.64
[29]
  Control: 111%
[30]
  Control: 597%
[31]
  Control: 87%
[32]
  Control: 85%
[33]
  Cell size: 60 and 80
[34]
  Cell no: 1.08 and 0.92
[11]
  ILS at 25 mg/kg: 135%
[35]
  Cell size: 55 and 85
[36]
  Control: 147%
[37]
  Cell no: 1.08 and 1.21
[12]
  half-life: 360 min
[38]
  Control: 257%
[13]
  IC50: 5 µM
[39]
  Control: 99%
[40]
  Control: 217%
[41]
  Control: 108%
[16]
  IC50: 10 µM

## CN(N=O)C(N)=O [N-METHYL-N-NITROSUREA]
[17]
  T1/2: 52.5 min

## Cc1cn(C2CC(O)C(C(=O)NCCN(N=O)C(=O)Nc3ccccc3)O2)c(=O)[nH]c1=O (stereo not given)
[42]
  ILS at 200 mg/kg: 14%
[12]
  half-life: 42 min
[13]
  IC50: > 90 µM
[16]
  IC50: 90 µM
